In the library only some 4.7% were active in any assay of this set; here they are far more common.
RGS4 block: inhibitors of human RGS4. AID 463165. HEK293 M3R/RGS4 inducible, Fluo-4 calcium flux; stronger effect = higher value; triggered by carbachol at its EC20. actives 0.45% (n = 310,000). P49798. B-score at 10 µM;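 active = B-score, a plate-corrected calcium signal, over three deviations above library mean, with baseline fluorescence within five deviations of library mean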;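 also: RGS4 expression induced by doxycycline in cells with stable M3 receptor; B-score is computed from the integrated fluorescence ratio over baseline after carbachol; higher B-score means a larger calcium signal and so more RGS4 inhibition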
RGS4 pot: RGS4 potentiation or activation; actives 0.92% (n = 310,000); B-score at 10 µM; AID 463111; HEK293 M3R/inducible RGS4, carbachol calcium flux Fluo4; stronger effect = lower value;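 active = B-score of the integrated calcium signal more than 4 SD below the library mean, with starting fluorescence not abnormally high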;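 also: negative B-score means reduced calcium response which marks RGS4 activation or potentiation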
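Also added: carbachol at ECmax as muscarinic agonist stimulus; Assay system: HEK293 cells with stable M3R and inducible RGS4; Timing: overnight RGS4 induction, 30 min dye load 37 °C, 20 min compound RT; Measured by: Fluo4-AM (2 µM) calcium-flux fluorescence, kinetic read.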
MrgX1 ag: human MrgX1 receptor agonism, primary screen. Q96LB2. B-score at 10 µM. MrgX1-HEK293 cells, Fluo-4 calcium fluorescence, agonist mode; stronger effect = higher value. actives 0.44% (n = 310,000). AID 588627;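 active = calcium response B-score plate-corrected fluorescence ratio at least 3 library SD, with starting fluorescence B-score inside 5 SD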
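Material: MrgX1-expressing HEK293 cells / Dosing: compound as first of three additions / Incubation: overnight seeding, then 1 h dark dye loading / Signal: Fluo-4 NW calcium fluorescence / Evaluation: B-scored fluorescence response ratio / Benchmarks: positive and negative control wells on each plate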
MrgX1 antagonist: blocks BAM8-22 activation of human MrgX1 receptor; Q96LB2; AID 588676; B-score at 10 µM; actives 1.3% (n = 310,000); MRGX1-HEK293 calcium flux, Fluo-4, BAM8-22 antagonism; stronger effect = lower value;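 active = calcium-response B-score plate-corrected more than 3 library SD below zero, starting fluorescence within 5 deviations, no agonist response on first addition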;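 also: peak minus trough fluorescence over baseline after final BAM8-22 challenge near maximal dose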
MrgX1 allo act: allosterically activates human MrgX1 receptor signaling; MrgX1-HEK293, Fluo-4 calcium flux, FDSS; stronger effect = higher value; B-score at 10 µM; actives 0.63% (n = 310,000); AID 588675;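 active = plate-corrected calcium response at least 3 library SD above typical, normal starting fluorescence, not activating the receptor alone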;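 also: compound read alongside a low EC10 to EC30 dose of BAM8-22 agonist; peak minus trough fluorescence over baseline measured at the second addition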
Cl transport mod: KCC2 (human) Cl- transport modulation; actives 2.2% (n = 190,000); AID 1456; B-score of Tl+ flux slope (higher = more flux/activation; lower = inhibition) at 10 µM; KCC2 cells, thallium flux FluoZin-2 fluorescence; Q9H2X9;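 active = thallium flux slope and its plate-corrected score both differing from the plate sample mean at a set confidence after two filtering rounds, in either direction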;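 also: slope of fluorescence scaled to starting intensity during 10 to 20 s after thallium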
MrgX1 ant reconf: human MrgX1 receptor antagonism, re-confirmation screen; remaining BAM8-22 calcium response % of control (stronger effect = lower value), % at 10 µM; shares compounds with MrgX1 antagonist; actives 19% (n = 2,300); MrgX1-HEK293, BAM8-22 calcium flux, Fluo-4; stronger effect = lower value;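 active = remaining agonist calcium response no higher than 100% minus 3 SD of agonist-only control wells, with starting fluorescence near control levels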;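 also: agonist BAM8-22 given at a near maximal EC90 to ECmax level; peak minus minimum fluorescence divided by baseline after agonist addition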
HEK293 Ca flux: MrgX1 antagonist counter-screen hit in parental HEK293 cells | shares compounds with MrgX1 antagonist | Fluo-4 calcium fluorescence, FDSS | fluorescence ratio F(max-min)/F0 at 10 µM | actives 2% (n = 4,000) | AID 624111;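 active = duplicate-averaged calcium fluorescence ratio at least three times the standard deviation of buffer wells, a nonspecific response in parental cells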
HEK293 Ca counter: counter-screen for MrgX1 allosteric activators: effect in parental HEK293 cells; actives 0.4% (n = 4,000); parental HEK293 calcium flux, Fluo-4 fluorescence ratio; stronger effect = higher value; fluorescence ratio F(max-min)/F0 at 10 µM; shares compounds with MrgX1 antagonist;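 active = calcium fluorescence ratio, averaged over duplicates, at least 3 SD of the buffer-well ratio, meaning a nonspecific response in receptor-free cells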;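 also: untransfected parental HEK293 lacking MrgX1 used as counterscreen for MrgX1 allosteric activators; fluorescence change taken during the second addition on a kinetic imager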
HEK293 Ca cntr2: activity in parental HEK293 cells lacking MrgX1 receptor; shares compounds with MrgX1 antagonist; Fluo-4 calcium fluorescence (FDSS); stronger effect = higher value; fluorescence ratio F(max-min)/F0 at 10 µM; actives 8.7% (n = 4,000);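 active = calcium fluorescence ratio at least three times the spread of buffer wells, meaning a non-specific response in parental cells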
Each line names hits and unclear results; the compound was inactive in the other large screens (follow-up assays come after a bar, where shown).

Cc1ccccc1-n1c(=O)[nH]c(=O)c2c(N)c(C(=O)c3ccc(Cl)cc3)sc21	none
CCCc1cc(=O)[nH]c(SCCN2C(=O)c3ccccc3C2=O)n1	MrgX1 antagonist -5.29 | MrgX1 ant reconf inactive | HEK293 Ca flux inactive | HEK293 Ca counter inactive | HEK293 Ca cntr2 inactive
CCOC(=O)C1=C(C)N=c2s/c(=C\c3ccc(OC(C)=O)c(OCC)c3)c(=O)n2C1/C=C/c1ccccc1 (centres undefined)	none
CC1(C)CC(=O)C2=C(C1)OC(N)=C(C#N)C2c1ccccc1 (centres undefined)	none
CN1C(=O)C2(C(C#N)=C(N)N(c3cc(Cl)cc(Cl)c3)C3=C2C(=O)CCC3)c2ccccc21 (centres undefined)	none
COc1ccc(-n2c(SCC(=O)Nc3cc(C)on3)nc3c(c2=O)SCC3)cc1OC	none (no result: Cl transport mod)
CCOc1ccc(N(CC(=O)Nc2c(C)n(C)n(-c3ccccc3)c2=O)S(=O)(=O)c2ccc(F)cc2)cc1	none (no result: Cl transport mod)
COc1cccc([C@@H]2Oc3ccc(OC)cc3C(=O)[C@H]2OC(=O)Nc2cc(OC)c(OC)c(OC)c2)c1	none (no result: RGS4 block, RGS4 pot)
COc1ccc(NC(=O)CN(C)C(=O)c2ccc(-c3ccccc3Cl)o2)cc1	MrgX1 antagonist -4.72 (no result: Cl transport mod) | MrgX1 ant reconf inactive | HEK293 Ca flux inactive | HEK293 Ca counter inactive | HEK293 Ca cntr2 inactive
CN(C)c1ccnc2sc3c(=O)n(-c4ccccc4)cnc3c12	MrgX1 antagonist -4.62 | MrgX1 ant reconf inactive | HEK293 Ca flux inactive | HEK293 Ca counter inactive | HEK293 Ca cntr2 inactive
Cc1nc2nc(C)c(NS(=O)(=O)c3ccc(CC(C)C)cc3)c(=O)n2[nH]1	none (no result: Cl transport mod)
CCCCN(C)C(=S)Nc1ccc(Oc2ccccc2)cc1	MrgX1 antagonist -6.33 | MrgX1 ant reconf inactive | HEK293 Ca flux inactive | HEK293 Ca counter inactive | HEK293 Ca cntr2 inactive
COc1ccc(-n2nnnc2SCC(=O)c2cccc(OC)c2)cc1	MrgX1 antagonist -4.6 | MrgX1 ant reconf inactive | HEK293 Ca flux inactive | HEK293 Ca counter inactive | HEK293 Ca cntr2 inactive
CCOC(=O)c1ccccc1NC(=O)COC(=O)C1CCN(S(=O)(=O)c2ccccc2C(=O)OC)CC1	MrgX1 antagonist -11 (no result: Cl transport mod) | MrgX1 ant reconf inactive | HEK293 Ca flux inactive | HEK293 Ca counter inactive | HEK293 Ca cntr2 inactive
O=[N+]([O-])c1ccccc1NC1CCN(Cc2ccccc2)CC1	none
COc1ccc(S(=O)(=O)N2CCC3(CC2)OCCN3S(=O)(=O)c2ccc(C)cc2)cc1OC	MrgX1 antagonist -6.63 (no result: Cl transport mod) | MrgX1 ant reconf inactive | HEK293 Ca flux inactive | HEK293 Ca counter inactive | HEK293 Ca cntr2 inactive
CC(=O)c1cccc(S(=O)(=O)NC2CC2)c1	MrgX1 antagonist -6.8 | MrgX1 ant reconf inactive | HEK293 Ca flux inactive | HEK293 Ca counter inactive | HEK293 Ca cntr2 inactive
O=C(CSc1nnc(-c2ccccc2Cl)o1)N1CCCCC1	MrgX1 antagonist -4.86 | MrgX1 ant reconf inactive | HEK293 Ca flux inactive | HEK293 Ca counter inactive | HEK293 Ca cntr2 inactive
Cc1cc([N+](=O)[O-])nn1CC(=O)N(C)C1CCCCC1	none (no result: Cl transport mod)
CC(C)NC(=S)N1CCN(Cc2ccc3c(c2)OCO3)CC1	none
COc1ccccc1-n1cc(CN2CCN(C3CCCC3)C(CCO)C2)cn1 (centres undefined)	none
Cc1ccc(Cn2nc(C)c(NC(=O)c3nn(C)cc3Cl)c2C)cc1	MrgX1 antagonist -10.2 | MrgX1 ant reconf inactive | HEK293 Ca flux inactive | HEK293 Ca counter inactive | HEK293 Ca cntr2 inactive
COc1ccc(-n2c(SCC(=O)Nc3cc(C)on3)nc3c(c2=O)SCC3)cc1	MrgX1 antagonist -4.6 | MrgX1 ant reconf inactive | HEK293 Ca flux inactive | HEK293 Ca counter inactive | HEK293 Ca cntr2 inactive
COC(=O)c1cn(Cc2cc(OC)ccc2OC)cc(F)c1=O	none (no result: Cl transport mod)
CC1CCC2C(=O)N(c3ccc(NC4CCN(Cc5ccccc5)CC4)c([N+](=O)[O-])c3)C(=O)C2C1 (centres undefined)	none
CC1=C(C#N)CCC(=O)N1Cc1c(C)cc(C)cc1C	none (no result: Cl transport mod)
O=C(COc1ccc(Cl)cc1)NCCc1ccccn1	MrgX1 antagonist -5.2 | MrgX1 ant reconf 85% | HEK293 Ca flux inactive | HEK293 Ca counter inactive | HEK293 Ca cntr2 inactive
CCN(Cc1nc(-c2ccc(OC)cc2)no1)C(=O)c1ccoc1C	none (no result: Cl transport mod)
COC(=O)CCc1c(C)c(C(=O)c2ccc(F)cc2)c2ccccn12	MrgX1 antagonist -5.7 | MrgX1 ant reconf inactive | HEK293 Ca flux inactive | HEK293 Ca counter inactive | HEK293 Ca cntr2 inactive
CCOC(=O)c1ccc(NC(=S)NCCc2ccccc2F)cc1	MrgX1 antagonist -6.2 | MrgX1 ant reconf 67% | HEK293 Ca flux inactive | HEK293 Ca counter inactive | HEK293 Ca cntr2 inactive
Cc1ccc(C)c(NC(=O)CS(=O)(=O)c2cn(C)c3ccccc23)c1	MrgX1 antagonist -13 | MrgX1 ant reconf inactive | HEK293 Ca flux inactive | HEK293 Ca counter inactive | HEK293 Ca cntr2 inactive
CCc1ccc(NC(=O)Cc2ccc(NC3=NC4CS(=O)(=O)CC4S3)cc2)cc1 (centres undefined)	MrgX1 antagonist -6.1 (no result: Cl transport mod) | MrgX1 ant reconf inactive | HEK293 Ca flux inactive | HEK293 Ca counter inactive | HEK293 Ca cntr2 inactive
O=c1[nH]c(CN2CCCCC2)nc2c1C1(CCCCC1)Cc1ccccc1-2	none
Cc1ccc(C)n1-c1nccc(-c2ccco2)n1	none
O=C1c2ccccc2OC2(C=Cc3ccccc3O2)N1Cc1ccccc1 (centres undefined)	MrgX1 antagonist -4.97 | MrgX1 ant reconf inactive | HEK293 Ca flux inactive | HEK293 Ca counter inactive | HEK293 Ca cntr2 inactive
Cc1cccc(NC(=O)CSc2nc3ccccc3nc2N2CC(C)OC(C)C2)c1 (centres undefined)	none (no result: Cl transport mod)
Cc1cc(NC(=O)c2ccc(N3C(=O)CCC3=O)cc2)no1	MrgX1 antagonist -5.3 (no result: Cl transport mod) | MrgX1 ant reconf inactive | HEK293 Ca flux inactive | HEK293 Ca counter inactive | HEK293 Ca cntr2 inactive
O=S(=O)(c1ccc(N2CCOCC2)cc1)N1CCOCC1	MrgX1 antagonist -4.9 | MrgX1 ant reconf inactive | HEK293 Ca flux inactive | HEK293 Ca counter inactive | HEK293 Ca cntr2 inactive
Cc1ccc(S(=O)(=O)NC(=O)COc2ccccc2C)c(C)c1	none (no result: Cl transport mod)
COc1ccc(OCC(=O)N2CCC(Cc3ccccc3)CC2)cc1	none (no result: Cl transport mod)
O=C(NCc1ccco1)c1cnn2c(C(F)(F)F)cc(-c3ccccc3)nc12	MrgX1 antagonist -4.7 (no result: Cl transport mod) | MrgX1 ant reconf inactive | HEK293 Ca flux inactive | HEK293 Ca counter inactive | HEK293 Ca cntr2 inactive
CCC(C)NC(=O)C1c2ccccc2C(=O)N(c2ccc(OC)cc2)C1c1ccc(OC)cc1 (centres undefined)	MrgX1 antagonist -6.46 (no result: Cl transport mod) | MrgX1 ant reconf inactive | HEK293 Ca flux inactive | HEK293 Ca counter inactive | HEK293 Ca cntr2 inactive

Compound activity deposited in PubChem by several laboratories.
